In ChEMBL document CHEMBL1143579, “Synthesis and pharmacology of N1-substituted piperazine-2,3-dicarboxylic acid derivatives acting as NMDA receptor antagonists” (J Med Chem, 2005):

Columns and labels:
[1] = target: Glutamate NMDA receptor; Grin1/Grin2b (Rattus norvegicus, UniProt P35439+Q00960); assay: Inhibitory constant against (S)-glutamate and glycine evoked currents mediated by N-methyl-D-aspartate glutamate receptor NR1a/NR2B expressed in Xenopus oocytes; type: cell-based, Oocyte
Procedure, shortened: (§1)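 Xenopus laevis oocytes were injected with NR1a and NR2 subunit RNA (1:3 molar ratio, 15-30 ng total) and held in ND-96 at 17 °C for 1-5 days. Currents were recorded by two-microelectrode voltage clamp at a holding potential of […] in 116 mM NaCl, 2 mM KCl, 2 mM BaCl2, 5 mM HEPES, pH 7.4. The steady plateau response to bath-applied 10 µM L-glutamate plus 10 µM glycine was measured. Apparent Ki was obtained as IC50(obs)/(1 + [agonist]/EC50).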

[2] = target: Glutamate NMDA receptor; Grin1/Grin2c (Rattus norvegicus, UniProt P35439+Q00961); assay: Inhibitory constant against (S)-glutamate and glycine evoked currents mediated by N-methyl-D-aspartate glutamate receptor NR1a/NR2C expressed in Xenopus oocytes; type: cell-based, Oocyte; procedure, shortened: as §1
[3] = Inhibitory constant against (S)-glutamate and glycine evoked currents mediated by N-methyl-D-aspartate glutamate receptor NR1a/NR2D expressed in Xenopus oocytes; type: cell-based, Rattus norvegicus; settings: oocyte
Procedure, shortened: (§2)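 Xenopus laevis oocytes were injected with NR1a and NR2 subunit RNA (1:3 molar ratio, 15-30 ng total) and held in ND-96 at 17 °C for 1-5 days. The steady plateau response to bath-applied 10 µM L-glutamate plus 10 µM glycine was measured. Apparent Ki was obtained as IC50(obs)/(1 + [agonist]/EC50).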

[4] = target: Glutamate NMDA receptor; Grin1/Grin2a (Rattus norvegicus, UniProt P35439+Q00959); assay: Inhibitory constant against (S)-glutamate and glycine evoked currents mediated by N-methyl-D-aspartate glutamate receptor NR1a/NR2A expressed in Xenopus oocytes; type: cell-based, Oocyte; procedure, shortened: as §2
Glutamate NMDA receptor; Grin1/Grin2a, sequence (Q00959 whole entry, other chains not shown): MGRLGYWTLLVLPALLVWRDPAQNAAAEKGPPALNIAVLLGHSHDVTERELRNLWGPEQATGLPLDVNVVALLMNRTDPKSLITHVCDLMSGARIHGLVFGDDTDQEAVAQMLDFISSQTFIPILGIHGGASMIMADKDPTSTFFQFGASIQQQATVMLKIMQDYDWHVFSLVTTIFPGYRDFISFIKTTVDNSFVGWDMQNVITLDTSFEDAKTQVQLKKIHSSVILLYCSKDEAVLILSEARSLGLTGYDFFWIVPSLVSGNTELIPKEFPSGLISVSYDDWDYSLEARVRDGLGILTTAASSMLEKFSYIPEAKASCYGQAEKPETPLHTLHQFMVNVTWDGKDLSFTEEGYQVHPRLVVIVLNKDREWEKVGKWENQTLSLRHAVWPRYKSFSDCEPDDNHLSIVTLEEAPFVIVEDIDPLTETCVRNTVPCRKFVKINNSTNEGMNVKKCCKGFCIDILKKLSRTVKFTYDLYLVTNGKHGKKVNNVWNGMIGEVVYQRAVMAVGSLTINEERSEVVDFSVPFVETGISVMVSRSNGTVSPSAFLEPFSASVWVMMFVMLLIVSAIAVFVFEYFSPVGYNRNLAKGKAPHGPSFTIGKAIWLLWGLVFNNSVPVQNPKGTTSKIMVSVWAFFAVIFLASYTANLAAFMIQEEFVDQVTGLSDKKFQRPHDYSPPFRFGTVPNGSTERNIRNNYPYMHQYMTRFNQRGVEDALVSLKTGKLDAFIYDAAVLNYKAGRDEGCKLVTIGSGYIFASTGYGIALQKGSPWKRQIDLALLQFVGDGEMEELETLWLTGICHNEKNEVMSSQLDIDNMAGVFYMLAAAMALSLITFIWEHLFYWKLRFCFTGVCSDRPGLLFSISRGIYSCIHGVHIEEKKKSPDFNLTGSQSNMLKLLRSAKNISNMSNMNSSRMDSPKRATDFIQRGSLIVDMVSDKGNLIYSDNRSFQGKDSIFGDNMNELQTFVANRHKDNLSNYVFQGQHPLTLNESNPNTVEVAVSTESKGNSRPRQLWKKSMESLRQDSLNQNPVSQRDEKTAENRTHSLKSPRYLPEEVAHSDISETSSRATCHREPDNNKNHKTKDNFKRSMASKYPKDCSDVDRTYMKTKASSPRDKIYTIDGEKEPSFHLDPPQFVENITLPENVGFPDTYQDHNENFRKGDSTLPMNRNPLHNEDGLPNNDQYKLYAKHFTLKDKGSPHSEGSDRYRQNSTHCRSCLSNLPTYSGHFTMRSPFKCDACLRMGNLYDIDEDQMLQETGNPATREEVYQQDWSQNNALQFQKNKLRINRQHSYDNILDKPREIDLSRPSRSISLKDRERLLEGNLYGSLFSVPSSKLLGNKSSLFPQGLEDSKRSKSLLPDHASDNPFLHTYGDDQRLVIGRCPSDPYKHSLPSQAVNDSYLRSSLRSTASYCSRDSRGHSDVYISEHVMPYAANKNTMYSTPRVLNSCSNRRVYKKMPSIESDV

Glutamate NMDA receptor; Grin1/Grin2b, sequence (Q00960 whole entry, other chains not shown): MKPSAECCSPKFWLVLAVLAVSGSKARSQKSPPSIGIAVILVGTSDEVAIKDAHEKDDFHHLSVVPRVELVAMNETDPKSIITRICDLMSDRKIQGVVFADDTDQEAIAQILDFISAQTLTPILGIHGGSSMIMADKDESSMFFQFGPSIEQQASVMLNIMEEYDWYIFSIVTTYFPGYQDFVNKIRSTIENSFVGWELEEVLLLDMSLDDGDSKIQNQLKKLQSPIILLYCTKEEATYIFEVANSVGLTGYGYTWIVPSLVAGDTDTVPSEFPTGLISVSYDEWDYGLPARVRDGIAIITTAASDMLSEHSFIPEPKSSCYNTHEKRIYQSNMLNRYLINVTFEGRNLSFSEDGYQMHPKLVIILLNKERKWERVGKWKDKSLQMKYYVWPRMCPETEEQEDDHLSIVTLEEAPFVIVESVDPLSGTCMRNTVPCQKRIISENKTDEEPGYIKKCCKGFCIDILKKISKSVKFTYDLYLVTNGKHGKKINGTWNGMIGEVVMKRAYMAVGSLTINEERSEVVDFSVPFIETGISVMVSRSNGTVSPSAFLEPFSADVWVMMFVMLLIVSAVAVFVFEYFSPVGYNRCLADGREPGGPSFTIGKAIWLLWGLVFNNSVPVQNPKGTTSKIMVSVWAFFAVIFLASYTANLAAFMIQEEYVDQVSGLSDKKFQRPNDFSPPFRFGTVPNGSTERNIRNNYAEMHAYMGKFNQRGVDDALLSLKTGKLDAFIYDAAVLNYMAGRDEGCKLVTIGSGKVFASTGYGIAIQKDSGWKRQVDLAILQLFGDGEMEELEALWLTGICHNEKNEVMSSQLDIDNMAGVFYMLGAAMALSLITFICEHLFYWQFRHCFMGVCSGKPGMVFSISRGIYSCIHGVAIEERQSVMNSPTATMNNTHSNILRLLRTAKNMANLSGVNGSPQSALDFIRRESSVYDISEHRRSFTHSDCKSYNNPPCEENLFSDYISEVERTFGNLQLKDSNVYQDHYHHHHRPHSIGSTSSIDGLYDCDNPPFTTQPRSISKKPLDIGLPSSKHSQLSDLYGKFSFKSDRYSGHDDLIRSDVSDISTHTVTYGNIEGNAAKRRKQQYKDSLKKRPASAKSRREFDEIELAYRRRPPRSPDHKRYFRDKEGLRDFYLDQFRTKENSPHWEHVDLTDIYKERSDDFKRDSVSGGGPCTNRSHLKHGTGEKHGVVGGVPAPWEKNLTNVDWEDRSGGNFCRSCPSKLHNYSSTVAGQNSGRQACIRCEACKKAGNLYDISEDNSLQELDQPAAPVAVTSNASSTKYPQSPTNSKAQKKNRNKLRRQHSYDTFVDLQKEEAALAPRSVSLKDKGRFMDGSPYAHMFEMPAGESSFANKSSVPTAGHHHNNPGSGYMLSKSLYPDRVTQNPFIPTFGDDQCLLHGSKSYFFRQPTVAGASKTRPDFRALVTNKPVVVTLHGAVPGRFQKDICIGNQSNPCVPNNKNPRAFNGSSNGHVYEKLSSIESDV
Glutamate NMDA receptor; Grin1/Grin2c, sequence (Q00961 whole entry, other chains not shown): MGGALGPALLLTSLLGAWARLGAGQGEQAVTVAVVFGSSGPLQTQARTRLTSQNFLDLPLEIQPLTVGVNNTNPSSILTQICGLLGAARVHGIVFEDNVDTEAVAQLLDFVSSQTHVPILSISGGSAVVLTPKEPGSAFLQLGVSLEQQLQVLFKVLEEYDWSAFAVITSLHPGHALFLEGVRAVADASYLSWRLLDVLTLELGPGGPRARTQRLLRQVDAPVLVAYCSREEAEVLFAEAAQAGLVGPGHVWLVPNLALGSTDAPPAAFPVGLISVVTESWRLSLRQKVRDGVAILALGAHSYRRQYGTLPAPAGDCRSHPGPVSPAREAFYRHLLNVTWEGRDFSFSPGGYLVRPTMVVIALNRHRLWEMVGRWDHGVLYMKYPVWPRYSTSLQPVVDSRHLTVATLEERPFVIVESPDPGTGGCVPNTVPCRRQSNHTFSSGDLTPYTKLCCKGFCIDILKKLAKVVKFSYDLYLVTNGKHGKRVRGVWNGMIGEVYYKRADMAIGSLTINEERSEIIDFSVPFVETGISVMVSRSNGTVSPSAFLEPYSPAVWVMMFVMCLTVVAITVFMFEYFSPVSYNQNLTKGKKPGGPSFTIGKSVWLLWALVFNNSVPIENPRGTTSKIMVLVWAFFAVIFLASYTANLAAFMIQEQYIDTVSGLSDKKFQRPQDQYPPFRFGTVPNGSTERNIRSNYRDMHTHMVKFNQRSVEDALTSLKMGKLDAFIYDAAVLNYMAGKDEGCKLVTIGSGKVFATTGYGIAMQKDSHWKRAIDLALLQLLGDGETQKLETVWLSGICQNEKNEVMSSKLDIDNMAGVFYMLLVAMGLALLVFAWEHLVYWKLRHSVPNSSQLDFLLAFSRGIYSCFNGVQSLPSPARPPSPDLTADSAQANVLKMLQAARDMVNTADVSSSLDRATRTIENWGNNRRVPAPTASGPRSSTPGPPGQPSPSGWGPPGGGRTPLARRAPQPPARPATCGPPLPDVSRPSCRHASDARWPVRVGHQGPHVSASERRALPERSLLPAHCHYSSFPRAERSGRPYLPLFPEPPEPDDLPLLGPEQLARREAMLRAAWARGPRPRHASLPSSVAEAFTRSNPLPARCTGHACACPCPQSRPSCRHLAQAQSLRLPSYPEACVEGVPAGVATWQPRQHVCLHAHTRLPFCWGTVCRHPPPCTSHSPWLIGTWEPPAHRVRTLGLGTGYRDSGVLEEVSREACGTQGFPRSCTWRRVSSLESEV

SMILES | Ki [1] | Ki [2] | Ki [3] | Ki [4]
C[C@H](NC(c1cccc2nc(O)c(O)nc12)P(=O)(O)O)c1ccc(Br)cc1 (stereo partly specified) | 0.067 µM | 0.0116 µM | 0.037 µM | 0.0054 µM
O=C(O)[C@H]1NCCN(C(=O)c2ccc3c(ccc4ccccc43)c2)[C@H]1C(=O)O | 0.31 µM | 0.096 µM | 0.125 µM | 0.55 µM
O=C(O)[C@H]1NCCN(C(=O)c2ccc3ccc4ccccc4c3c2)[C@H]1C(=O)O | 19.3 µM | 4.22 µM | 2.78 µM | 14.2 µM
O=C(O)[C@H]1NCCN(C(=O)c2ccccc2)[C@H]1C(=O)O | > 100 µM | > 100 µM | > 100 µM | > 100 µM
N[C@H](CCCCCP(=O)(O)O)C(=O)O | 4.14 µM | 6.42 µM | 17.1 µM | 0.49 µM
O=C(O)[C@H]1NCCN(C(=O)c2ccc3c(ccc4cc(Br)ccc43)c2)[C@H]1C(=O)O | 0.25 µM | 0.0994 µM | 0.15 µM | 0.32 µM
O=C(O)[C@@H]1NCCN(C(=O)c2ccc3c(ccc4ccccc43)c2)[C@H]1C(=O)O | 9.08 µM | 4.88 µM | 6.03 µM | 10.5 µM
O=C(O)[C@H]1NCCN(C(=O)c2ccc(-c3ccccc3)cc2)[C@H]1C(=O)O | 5.01 µM | 8.98 µM | 4.29 µM | 15.8 µM
N[C@H](CCCP(=O)(O)O)C(=O)O | 0.46 µM | 1.64 µM | 3.71 µM | 0.28 µM
O=C(O)[C@H]1NCCN(Cc2ccc3c(ccc4ccccc43)c2)[C@H]1C(=O)O | 10.2 µM | 2.67 µM | 3.18 µM | 11.2 µM
O=C1c2ccccc2-c2ccc(C(=O)N3CCN[C@H](C(=O)O)[C@@H]3C(=O)O)cc21 | 9.36 µM | 4.42 µM | 6.45 µM | 7.97 µM

Continued, values first:

Ki [1] | Ki [2] | Ki [3] | Ki [4] | SMILES
3.25 µM | 1.17 µM | 2.17 µM |  | O=C(O)[C@H]1NCCN(C(=O)c2ccc3c(c2)Cc2ccccc2-3)[C@H]1C(=O)O
18 µM | 27 µM | 59.7 µM | 13.2 µM | O=C(O)[C@H]1NCCN(C(=O)/C=C/c2ccccc2)[C@H]1C(=O)O
18.2 µM | 3.89 µM |  |  | O=C(O)[C@H]1NCCN(C(=O)c2ccc3ccccc3c2)[C@H]1C(=O)O
13.4 µM | 7.38 µM | 8.02 µM | 8.78 µM | O=C(O)[C@H]1NCCN(C(=O)c2ccc(-c3ccc(F)cc3)cc2)[C@H]1C(=O)O
22.1 µM | 8.49 µM | 12.9 µM | 42.9 µM | O=C(O)[C@H]1NCCN(C(=O)c2ccc(-c3ccccc3Br)cc2)[C@H]1C(=O)O
0.27 µM | 0.63 µM | 1.99 µM | 0.041 µM | O=C(O)[C@H]1CN(CCCP(=O)(O)O)CCN1
0.76 µM | 0.29 µM | 0.57 µM | 1.54 µM | O=C(O)[C@H]1NCCN(C(=O)c2ccc3c(c2)CCc2ccccc2-3)[C@H]1C(=O)O
16.2 µM | 8.67 µM | 10.9 µM | 13.6 µM | O=C(O)[C@H]1NCCN(S(=O)(=O)c2ccc(-c3ccccc3)cc2)[C@H]1C(=O)O
0.3 µM | 0.85 µM | 1.94 µM | 0.84 µM | O=C(O)[C@H]1NCCN(C(=O)/C=C/c2ccc3ccccc3c2)[C@H]1C(=O)O
2.15 µM | 0.66 µM | 1.03 µM | 3.88 µM | O=C(O)[C@H]1NCCN(C(=O)c2ccc3c(c2)CCc2cc(Br)ccc2-3)[C@H]1C(=O)O
